Experimental data of several laboratories.
Sample: plasma

SMILES | species | route | dose | notes | Cmax
CCNC(=O)c1nc(-c2ccc3[nH]c(-c4nc(C)no4)cc3c2)c(C)[nH]1 | Sprague-Dawley rat | oral | 10 mg/kg | suspension | 2.6 µM
CCc1cc(C(=O)NC)c2nccc(N3CCc4c(cc(Cn5ccnc5)cc4-c4cn(C)nc4C(F)(F)F)C3=O)c2c1 | male Sprague-Dawley rat | oral | 50 mg/kg |  | 18400 ng/mL
COCc1nn(Cc2ccc(Cn3ccccc3=O)cc2)cc1C(=O)NCc1c(C#N)ccc(OC)c1F | male Sprague-Dawley rat | oral | 10 mg/kg |  | 360 ng/mL
COc1ccc2c(Cc3ccccc3F)c3n(c(=O)c2c1OC)CCc1cc2c(cc1-3)OCO2 | rat | oral | 5 mg/kg |  | 310 ng/mL
COc1nc(-c2cc(C)c(N[C@@H](C)c3cc(F)cc(F)c3)nn2)ccc1-n1cnc(C)c1 | male Sprague-Dawley rat | oral | 5 mg/kg | single dose | 3240 ng/mL
Cc1c(-c2ccccc2)cccc1N1C(=O)c2cc(CN[C@H](C(=O)O)C(C)O)c(OCc3cccc(C#N)c3)cc2C1=O (stereo partly shown) | Sprague-Dawley rat | intravenous | 5 mg/kg |  | 4350 ng/mL
COc1ccnc(CNC(=O)c2cn(Cc3ccc(Cn4ccccc4=O)cc3)nc2C(F)(F)F)c1F | male Sprague-Dawley rat | oral | 10 mg/kg |  | 2490 ng/mL
N#Cc1ccc(Nc2nc(N)cc(Oc3c(F)cc(-c4ccc(C#N)cc4)cc3F)n2)cc1 | Sprague-Dawley rat | oral | 5 mg/kg |  | 15.4 ng/mL
N#Cc1[nH]nnc1-c1cccc(-c2cc(F)cc(C(F)(F)F)c2)c1 | male Sprague-Dawley rat | oral | 10 mg/kg |  | 5750 ng/mL
Oc1c(Br)cc(Cl)c2cccnc12 | Sprague-Dawley rat | oral | 20 mg/kg |  | 1700 ng/mL
CCOC(=O)[C@@]12C[C@@H]1[C@@H](n1ccc3c(NC)nc(C#Cc4ccc(Cl)s4)nc31)[C@H](O)[C@@H]2O | male Sprague-Dawley rat | oral | 3 mg/kg |  | 67.1 ng/mL
C=CC(=O)N1CC2CC(n3nc(-c4ccc(C(=O)Nc5ccccn5)cc4)c4c(N)ncnc43)CC2C1 (stereo not shown) | male Wistar rat | oral | 100 mg/kg |  | 2880 ng/mL
CC(C)(C)C[C@H]1N[C@@H](C(=O)NCC[C@H](O)CO)[C@H](c2cccc(Cl)c2)[C@@]12C(=O)Nc1cc(Cl)c(F)cc12 | rat | oral | 25 mg/kg |  | 6.4 µM
COc1cc2c3c(n(CCCN4CCOCC4)c(=O)c2cc1OC)-c1cc2c(cc1C3=O)OCO2 | female Fischer 344 rat | intravenous | 12 mg/m² | single dose | 301 ng/mL
CCc1nc(C(N)=O)c(Nc2ccc(N3CCC(N4CCN(C)CC4)CC3)c(OC)c2)nc1NC1CCOCC1 | male Sprague-Dawley rat | oral | 10 mg/kg |  | 341 ng/mL
CNC(=O)c1c(C)oc2cc(Oc3ncnc4cc(OC)c(OC)cc34)ccc12 | Sprague-Dawley rat | oral | 1 mg/kg | single dose | 712 ng/mL
